Experimental findings from ChEMBL document CHEMBL1121479, “Simple beta-lactam compounds derived from 6-aminopenicillanic acid” (1980) are described below.

The structures appear in SMILES notation. Converted amounts (≈) assume the structure as drawn.

Usually MIC stands for the lowest concentration that inhibits growth of the organism. Read a high MIC as a less susceptible organism.

The subject of test [1] is Enterobacter cloacae. As to the kind of experiment: Evaluated for the minimum inhibitory concentration (MIC) which inhibits the growth of Enterobacter cloacae ATCC 13047. The class given is functional. A digest of the protocol:
(§1)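 Agar dilution on trypticase soy agar plates holding sample or standard at 0 to 200 μg/mL agar. Solutions were made and diluted in Me₂SO or water. Each plate was inoculated twice with every organism using a Steers replicator and incubated 18 h at 37 °C. MIC was taken as the lowest level that inhibited growth.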

In test [2] the test system is Pseudomonas aeruginosa. Description: Evaluated for the minimum inhibitory concentration (MIC) which inhibits the growth of Pseudomonas aeruginosa ATCC 9721. The test is classed as functional. A digest of the protocol:
as §1

In test [3] the test system is Klebsiella pneumoniae. As to the kind of experiment: Evaluated for the minimum inhibitory concentration (MIC) which inhibits the growth of Klebsiella pneumoniae ATCC 27736. The test is classed as functional. A digest of the protocol:
as §1

The test system of test [4] is Staphylococcus aureus. Description: Evaluated for the minimum inhibitory concentration (MIC) which inhibits the growth of Staphylococcus aureus ATCC 25923. The class given is functional. A digest of the protocol:
as §1

Test [5] concerns Salmonella typhimurium. As to the kind of experiment: Evaluated for the minimum inhibitory concentration (MIC) which inhibits the growth of. The class given is functional, salmonella typhimurium a. The following applies: Salmonella enterica. A digest of the protocol:
as §1

Test [6] relates to Proteus mirabilis. As to the kind of experiment: Evaluated for the minimum inhibitory concentration (MIC) which inhibits the growth of Proteus mirabilis MIT B-52. The test is classed as functional. A digest of the protocol: as §1
For test [7], the system named is Streptococcus pyogenes. Description: Evaluated for the minimum inhibitory concentration (MIC) which inhibits the growth of Streptococcus pyogenes ATCC 10389. The class given is functional. A digest of the protocol: as §1
Test [8] has as its system Proteus vulgaris. As to the kind of experiment: Evaluated for the minimum inhibitory concentration (MIC) which inhibits the growth of Proteus vulgaris ATCC 6380. The class given is functional. A digest of the protocol:
as §1

Test [9] deals with Serratia marcescens. As to the kind of experiment: Evaluated for the minimum inhibitory concentration (MIC) which inhibits the growth of Serratia marcescens MIT B-43. The test is classed as functional. A digest of the protocol: as §1
Test [10] deals with Micrococcus luteus. Description: Evaluated for the minimum inhibitory concentration (MIC) which inhibits the growth of Sarcina lutea ATCC 9341. The test is classed as functional. A digest of the protocol:
as §1

The subject of test [11] is Bacillus subtilis. Description: Evaluated for the minimum inhibitory concentration (MIC) which inhibits the growth of Bacillus subtilis ATCC 6051. The class given is functional. A digest of the protocol: as §1
For test [12], the system named is Staphylococcus epidermidis. Description: Evaluated for the minimum inhibitory concentration (MIC) which inhibits the growth of Staphylococcus epidermidis ATCC 14990. The test is classed as functional. A digest of the protocol: as §1
Test [13] relates to Shigella sonnei. Description: Evaluated for the minimum inhibitory concentration (MIC) which inhibits the growth of Shigella sonnei ATCC 11060. The class given is functional. A digest of the protocol: as §1
Test [14] relates to Escherichia coli. Description: Evaluated for the minimum inhibitory concentration (MIC) which inhibits the growth of Escherichia coli ATCC 25922. The class given is functional. A digest of the protocol: as §1
In test [15] the test system is Staphylococcus aureus. Description: Evaluated for the minimum inhibitory concentration (MIC) which inhibits the growth of Staphylococcus aureus ATCC 25923 (gram-positive). The class given is functional. A digest of the protocol: as §1
For test [16], the system named is Bacillus subtilis. Description: Evaluated for the minimum inhibitory concentration (MIC) which inhibits the growth of Bacillus subtilis ATCC 6051 (gram-positive). The test is classed as functional. A digest of the protocol:
as §1

Test [17] relates to Escherichia coli. As to the kind of experiment: Evaluated for the minimum inhibitory concentration (MIC) which inhibits the growth of Escherichia coli ATCC 25922 (gram-negative). The class given is functional. A digest of the protocol: as §1
Test [18] concerns Serratia marcescens. Description: Evaluated for the minimum inhibitory concentration (MIC) which inhibits the growth of Serratia marcescens MIT B-43 (gram-negative). The test is classed as functional. A digest of the protocol: as §1
In test [19] the test system is Shigella sonnei. Description: Evaluated for the minimum inhibitory concentration (MIC) which inhibits the growth of Shigella sonnei ATCC 11060 (gram-negative). The test is classed as functional. A digest of the protocol:
as §1

Test [20] has as its system Micrococcus luteus. As to the kind of experiment: Evaluated for the minimum inhibitory concentration (MIC) which inhibits the growth of Sarcina lutea ATCC 9341 (gram-positive). The class given is functional. A digest of the protocol: as §1
Test [21] has as its system Enterobacter cloacae. Description: Evaluated for the minimum inhibitory concentration (MIC) which inhibits the growth of Enterobacter cloacae ATCC 13047 (gram-negative). The test is classed as functional. A digest of the protocol: as §1
The test system of test [22] is Staphylococcus epidermidis. Description: Evaluated for the minimum inhibitory concentration (MIC) which inhibits the growth of Staphylococcus epidermidis ATCC 14990 (gram-positive). The class given is functional. A digest of the protocol: as §1
Test [23] has as its system Salmonella typhimurium. As to the kind of experiment: Evaluated for the minimum inhibitory concentration (MIC) which inhibits the growth of Salmonella Typhimurium ATCC 13311 (gram-negative). The class given is functional, Salmonella enterica subsp. enterica serovar Typhimurium. The following applies: Salmonella enterica. A digest of the protocol:
as §1

Test [24] has as its system Streptococcus pyogenes. As to the kind of experiment: Evaluated for the minimum inhibitory concentration (MIC) which inhibits the growth of Streptococcus pyogenes ATCC 10389 (gram-positive). The test is classed as functional. A digest of the protocol: as §1
The test system of test [25] is Proteus vulgaris. Description: Evaluated for the minimum inhibitory concentration (MIC) which inhibits the growth of Proteus vulgaris ATCC 6380 (gram-negative). The class given is functional. A digest of the protocol: as §1
The test system of test [26] is Pseudomonas aeruginosa. Description: Evaluated for the minimum inhibitory concentration (MIC) which inhibits the growth of Pseudomonas aeruginosa ATCC 9721 (gram-negative). The test is classed as functional. A digest of the protocol: as §1
Test [27] concerns Proteus mirabilis. As to the kind of experiment: Evaluated for the minimum inhibitory concentration (MIC) which inhibits the growth of Proteus mirabilis MIT B-52 (gram-negative). The test is classed as functional. A digest of the protocol:
as §1

In test [28] the test system is Klebsiella pneumoniae. Description: Evaluated for the minimum inhibitory concentration (MIC) which inhibits the growth of Klebsiella pneumoniae ATCC 27736 (gram-negative). The test is classed as functional. A digest of the protocol:
as §1

Take `CC(C)(CO)SC1CC(=O)N1` (stereo not drawn): the MIC against Enterobacter cloacae [1], in the test on Pseudomonas aeruginosa [2], with Klebsiella pneumoniae [3], in the test on Staphylococcus aureus [4], with Salmonella typhimurium [5] and with Proteus mirabilis [6] was > 100 µg/mL each time. Further, the MIC is > 100 µg/mL in the test with Streptococcus pyogenes [7]; > 100 µg/mL against Proteus vulgaris [8]; > 100 µg/mL with Serratia marcescens [9]; > 100 µg/mL against Micrococcus luteus [10]; 100 µg/mL (≈ 571 µM) in the test with Bacillus subtilis [11]; > 100 µg/mL in test [12]. The MIC with Shigella sonnei [13] and in the test on Escherichia coli [14] was > 100 µg/mL throughout.
Regarding `CC1(C)SC2CC(=O)N2C1O` (stereo not drawn), the MIC against Staphylococcus aureus [15] is > 100 µg/mL; with Bacillus subtilis [16], 25 µg/mL (≈ 144 µM); in the test on Escherichia coli [17], > 100 µg/mL; against Serratia marcescens [18], > 100 µg/mL; in the test on Shigella sonnei [19] it was > 100 µg/mL; in the test with Micrococcus luteus [20], > 100 µg/mL. Besides, the MIC (against Enterobacter cloacae [21]; in test [22]; with Salmonella typhimurium [23]; with Streptococcus pyogenes [24]; against Proteus vulgaris [25]; against Pseudomonas aeruginosa [26]) was > 100 µg/mL each time. The minimal inhibitory concentration (MIC) in the test on Proteus mirabilis [27] and in the test on Klebsiella pneumoniae [28] was > 100 µg/mL throughout.
